From ChEMBL document CHEMBL1137218, “Long hydrocarbon chain ether diols and ether diacids that favorably alter lipid disorders in vivo” (J Med Chem, 2004)
pIC50: −log10 of the molar value.

Legend:
Format in all cases: functional
Rattus norvegicus [1] = experiment: Blood glucose levels in female obese rats two weeks post treatment at 3 mg/kg oral dose; pretreatment value = 115 mg/dL
Rattus norvegicus [2] = experiment: Serum Triglyceride levels in female obese rats one week post treatment at 30 mg/kg oral dose; pretreatment value = 1004 mg/dL
Rattus norvegicus [3] = experiment: Serum Triglyceride levels in female obese rats two weeks post treatment at 3 mg/kg oral dose; pretreatment value = 1111 mg/dL
Rattus norvegicus [4] = experiment: Serum Triglyceride levels in female obese rats two weeks post treatment at 10 mg/kg oral dose; pretreatment value = 1185 mg/dL
Rattus norvegicus [5] = experiment: Serum Triglyceride levels in female obese rats two weeks post treatment at 30 mg/kg oral dose; pretreatment value = 1004 mg/dL
Rattus norvegicus [6] = experiment: Serum HDL cholesterol levels in female obese rats one week post treatment at 100 mg/kg oral dose; pretreatment value = 58 mg/dL
Rattus norvegicus [7] = experiment: Serum Triglyceride levels in female obese rats two weeks post treatment at 100 mg/kg oral dose; pretreatment value = 1068 mg/dL
Rattus norvegicus [8] = experiment: Blood glucose levels in female obese rats one week post treatment at 100 mg/kg oral dose; pretreatment value = 105 mg/dL
Rattus norvegicus [9] = experiment: Blood glucose levels in female obese rats two weeks post treatment at 10 mg/kg oral dose; pretreatment value = 110 mg/dL
Rattus norvegicus [10] = experiment: Blood glucose levels in female obese rats two weeks post treatment at 30 mg/kg oral dose; pretreatment value = 106 mg/dL
Rattus norvegicus [11] = organism: Rattus norvegicus; experiment: In vitro inhibitory concentration against lipid synthesis in primary rat hepatocyte culture
In short: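 Primary hepatocytes isolated from male Sprague-Dawley rats (Seglen method) and plated on collagen in DMEM with 20% FBS, 100 nM insulin, 25 mM glucose. Medium made serum-free after 4 h, cultured overnight to monolayers. Then 4 h incubation with 0.25 μCi [14C]-acetate/well (1 Ci/mol) and 0–300 μM compound. Lipids extracted into scintillant and counted. IC50 derived from lipid synthesis rates by nonlinear sigmoidal fit.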

Rattus norvegicus [12] = experiment: Serum Non-HDL cholesterol levels in female obese rats two weeks post treatment at 30 mg/kg oral dose; pretreatment value = 31 mg/dL
In short: (§1)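 Female obese Zucker fatty rats (10–12 weeks, 400–500 g), once-daily oral gavage in 20% EtOH/80% PEG-200 (v/v) for up to 14 days. Serum drawn after a 6 h fast, pre-dose and at days 7 and 14. Non-HDL cholesterol is serum total cholesterol times the percent area of the non-HDL peaks in a Superose 6HR gel-filtration profile with on-line cholesterol detection. n = 4 per dose.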

Rattus norvegicus [13] = experiment: Serum Non-HDL cholesterol levels in female obese rats two weeks post treatment at 100 mg/kg oral dose; pretreatment value = 23 mg/dL; in short: as §1
Rattus norvegicus [14] = experiment: Percent change from pre-treatment triglycerides level at 100 mg/Kg after 1 week
In short: (§2)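 Female obese Zucker fatty rats Crl:(Zuc)-faBR, 10–12 weeks old (400–500 g), n=3–4, fed chow. Dosed by oral gavage once daily in 20% EtOH/80% PEG-200 for up to 14 days. Serum taken after a 6 h fast before dosing, at day 7 (orbital plexus) and at day 14 (cardiac puncture). TG by enzymatic kit on analyzer. HDL-C and non-HDL-C from Superose 6 gel-filtration profile area × total cholesterol. Results given as % change from pretreatment.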

Rattus norvegicus [15] = experiment: Percent change from pre-treatment triglycerides level at 100 mg/Kg after 2 weeks; in short: as §2
Rattus norvegicus [16] = experiment: Percent change from pre-treatment HDL-Cholesterol level at 100 mg/Kg after 1 week; in short: as §2
Rattus norvegicus [17] = experiment: Percent change from pre-treatment HDL-Cholesterol level at 100 mg/Kg after 2 weeks; in short: as §2
Rattus norvegicus [18] = experiment: Percent change from pre-treatment Non HDL-Cholesterol level at 100 mg/Kg after 1 week; in short: as §2
Rattus norvegicus [19] = experiment: Percent change from pre-treatment Non HDL-Cholesterol level at 100 mg/Kg after 2 weeks; in short: as §2
Rattus norvegicus [20] = experiment: Serum NEFA levels in female obese rats two weeks post treatment at 3 mg/kg oral dose; pretreatment value = 1.1 mg/dL
Rattus norvegicus [21] = experiment: Insulin levels in female obese rats one week post treatment at 3 mg/kg oral dose; pretreatment value = 13.3 ng/mL
Rattus norvegicus [22] = experiment: Insulin levels in female obese rats one week post treatment at 100 mg/kg oral dose; pretreatment value = 8.6 ng/mL
Rattus norvegicus [23] = experiment: Insulin levels in female obese rats two weeks post treatment at 30 mg/kg oral dose; pretreatment value = 9 ng/mL
Rattus norvegicus [24] = experiment: Blood glucose levels in female obese rats two weeks post treatment at 100 mg/kg oral dose; pretreatment value = 105 mg/dL
Rattus norvegicus [25] = experiment: Serum Non-HDL cholesterol levels in female obese rats one week post treatment at 30 mg/kg oral dose; pretreatment value = 31 mg/dL; in short: as §1
Rattus norvegicus [26] = experiment: Serum Non-HDL cholesterol levels in female obese rats one week post treatment at 100 mg/kg oral dose; pretreatment value = 23 mg/dL; in short: as §1
Rattus norvegicus [27] = experiment: Blood glucose levels in female obese rats two weeks post treatment at 3 mg/kg oral dose; pretreatment value = 117 mg/dL
Rattus norvegicus [28] = experiment: Serum HDL cholesterol levels in female obese rats one week post treatment at 3 mg/kg oral dose; pretreatment value = 59 mg/dL
Rattus norvegicus [29] = experiment: Serum Triglyceride levels in female obese rats one week post treatment at 100 mg/kg oral dose; pretreatment value = 746 mg/dL
Rattus norvegicus [30] = experiment: Serum Triglyceride levels in female obese rats two weeks post treatment at 10 mg/kg oral dose; pretreatment value = 943 mg/dL
Rattus norvegicus [31] = experiment: Serum NEFA levels in female obese rats two weeks post treatment at 100 mg/kg oral dose; pretreatment value = 1.1 mg/dL
Rattus norvegicus [32] = experiment: Serum Triglyceride levels in female obese rats one week post treatment at 3 mg/kg oral dose; pretreatment value = 769 mg/dL
Rattus norvegicus [33] = experiment: Serum Triglyceride levels in female obese rats two weeks post treatment at 3 mg/kg oral dose; pretreatment value = 769 mg/dL
Rattus norvegicus [34] = experiment: Serum HDL cholesterol levels in female obese rats two weeks post treatment at 10 mg/kg oral dose; pretreatment value = 56 mg/dL
Rattus norvegicus [35] = experiment: Serum HDL cholesterol levels in female obese rats two weeks post treatment at 100 mg/kg oral dose; pretreatment value = 59 mg/dL
Rattus norvegicus [36] = experiment: Insulin levels in female obese rats one week post treatment at 3 mg/kg oral dose; pretreatment value = 12.9 ng/mL
Rattus norvegicus [37] = experiment: Insulin levels in female obese rats one week post treatment at 30 mg/kg oral dose; pretreatment value = 9.3 ng/mL
Rattus norvegicus [38] = experiment: Insulin levels in female obese rats two weeks post treatment at 10 mg/kg oral dose; pretreatment value = 8.2 ng/mL
Rattus norvegicus [39] = experiment: Insulin levels in female obese rats two weeks post treatment at 3 mg/kg oral dose; pretreatment value = 12.9 ng/mL
Rattus norvegicus [40] = experiment: Blood glucose levels in female obese rats one week post treatment at 3 mg/kg oral dose; pretreatment value = 117 mg/dL
Rattus norvegicus [41] = experiment: Serum Non-HDL cholesterol levels in female obese rats one week post treatment at 3 mg/kg oral dose; pretreatment value = 21 mg/dL; in short: as §1

With `CC(C)(CO)CCCCCOCCCCCC(C)(C)CO` the Activity (Rattus norvegicus [1]) was 114 mg/dL, the Activity (Rattus norvegicus [2]) was 191 mg/dL and the Activity (Rattus norvegicus [3]) was 1116 mg/dL. The Activity (Rattus norvegicus [4]) was 1420 mg/dL, the Activity (Rattus norvegicus [5]) was 424 mg/dL and the Activity (Rattus norvegicus [6]) was 115 mg/dL. The Activity (Rattus norvegicus [7]) was 167 mg/dL, the Activity (Rattus norvegicus [8]) was 72 mg/dL and the Activity (Rattus norvegicus [9]) was 119 mg/dL. The Activity (Rattus norvegicus [10]) was 141 mg/dL, the pIC50 (Rattus norvegicus [11]) was 5.40 and the Activity (Rattus norvegicus [12]) was 32 mg/dL. For the same compound, the Activity (Rattus norvegicus [13]) was 10 mg/dL, the Change (Rattus norvegicus [14]) was -91% and the Change (Rattus norvegicus [15]) was -82%. For the same compound, the Change (Rattus norvegicus [16]) was 99%, the Change (Rattus norvegicus [17]) was 133% and the Change (Rattus norvegicus [18]) was -82%. The Change (Rattus norvegicus [19]) was -68%, the Activity (Rattus norvegicus [20]) was 1.5 mg/dL and the Activity (Rattus norvegicus [21]) was 12.2 ng/mL. It also gave an Activity (Rattus norvegicus [22]) of 3.5 ng/mL, an Activity (Rattus norvegicus [23]) of 10.4 ng/mL and an Activity (Rattus norvegicus [24]) of 104 mg/dL. It also gave an Activity (Rattus norvegicus [25]) of 15 mg/dL and an Activity (Rattus norvegicus [26]) of 5 mg/dL.
In the case of `CC(C)(CO)CCCCOCCCCC(C)(C)CO`, the Activity (Rattus norvegicus [27]) was 119 mg/dL, the Activity (Rattus norvegicus [28]) was 70 mg/dL and the Activity (Rattus norvegicus [29]) was 174 mg/dL. It also gave an Activity (Rattus norvegicus [30]) of 706 mg/dL, an Activity (Rattus norvegicus [31]) of 0.83 mg/dL and an Activity (Rattus norvegicus [32]) of 770 mg/dL. For the same compound, the Activity (Rattus norvegicus [33]) was 934 mg/dL, the Activity (Rattus norvegicus [34]) was 134 mg/dL and the Activity (Rattus norvegicus [8]) was 107 mg/dL. It also gave an Activity (Rattus norvegicus [35]) of 263 mg/dL, a pIC50 (Rattus norvegicus [11]) of 4.96 and an Activity (Rattus norvegicus [12]) of 33 mg/dL. The Activity (Rattus norvegicus [13]) was 26 mg/dL, the Change (Rattus norvegicus [14]) was -77% and the Change (Rattus norvegicus [15]) was -71%. It also gave a Change (Rattus norvegicus [16]) of 234%, a Change (Rattus norvegicus [17]) of 366% and a Change (Rattus norvegicus [18]) of -38%. It also gave a Change (Rattus norvegicus [19]) of 11%, an Activity (Rattus norvegicus [36]) of 15.1 ng/mL and an Activity (Rattus norvegicus [37]) of 14.2 ng/mL. The Activity (Rattus norvegicus [38]) was 9 ng/mL, the Activity (Rattus norvegicus [39]) was 9.9 ng/mL and the Activity (Rattus norvegicus [40]) was 114 mg/dL. The Activity (Rattus norvegicus [24]) was 101 mg/dL, the Activity (Rattus norvegicus [41]) was 26 mg/dL and the Activity (Rattus norvegicus [25]) was 20 mg/dL. The Activity (Rattus norvegicus [26]) was 14 mg/dL.
